# Measured values from different studies.
# Protocols differ between the studies behind these lines.
# CYP2D6: Cytochrome P450 2D6 (CYP2D6, Homo sapiens, UniProt P10635)
SMILES,tested on,assay,system,conditions,endpoint,result
COC(=O)C1CCN(C(=O)c2ccc(N(C)Cc3cnc4nc(N)nc(N)c4n3)cc2)CC1,CYP2D6,"enzyme activity, inhibitor, luciferase",,10 µM,inhibition,-32.7%
CN[C@@H](C)C(=O)N[C@H]1CN(C(=O)CC(C)C)CC[C@H]2CC[C@@H](C(=O)NC(c3ccccc3)c3ccccc3)N2C1=O,,,"beagle dog, plasma","oral, 10 mg/kg",half-life,27 h
O=C[C@H](C[C@@H]1CCNC1=O)NC(=O)[C@H](CC1CCCCC1)NC(=O)c1cc2ccccc2[nH]1,,,"dog, plasma","intravenous, 8 mg/kg",AUC,14500 ng·h/mL
CCC[C@@](N)(CO)CCc1ccc(OCCCCCC(C)C)cc1,CYP2D6,"enzyme activity, inhibitor",,,IC50,32 µM
Cc1ncc(C)n2nc(/C=C/c3nc(N4CCCC4)cc(N4CCOCC4)n3)nc12,,,"male beagle dog, plasma","oral, 0.3 mg/kg",half-life,3.7 h
C=C[C@H]1C[N@@]2CC[C@H]1C[C@@H]2[C@@H](O)c1ccnc2ccc(OC)cc12,CYP2D6,"enzyme activity, inhibitor","human, liver microsomes",10 µM,inhibition,87%
COC(=O)C1CCN(C(=O)c2ccc(NCc3cnc4nc(N)nc(N)c4n3)cc2)CC1,CYP2D6,"enzyme activity, inhibitor, luciferase",,10 µM,inhibition,-27.7%
N=c1c2c(-c3ccccc3)c(-c3ccccc3)n(Cc3ccccc3)c2ncn1[C@H]1CC[C@H](O)CC1,,,"male beagle dog, plasma","intravenous, 0.5 mg/kg, single dose",Vd,15.9 L/kg
